# From paper PMC7931646 (The Journal of Experimental Medicine, 2021)
# Where two headings read alike, the source gives them in different places.
# Legend:
# [1] = Liver microsomal stability, human; type: in vitro ADME; details: liver microsomes
# Summary of the method: (§1)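 Test compound at 1 µM was incubated for 30 min with liver microsomes at 1 mg/ml (human, rat or mouse). Result is percent of parent compound remaining.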
# [2] = Liver microsomal stability, rat; type: in vitro ADME; details: liver microsomes
# Summary of the method: as §1
# [3] = Liver microsomal stability, mouse; type: in vitro ADME; details: liver microsomes
# Summary of the method: as §1
# CYP450 3A4 = CYP450 3A4 (Homo sapiens, UniProt P08684); test: CYP450 inhibition, recombinant isoform; type: in vitro ADME
# Sequence of CYP450 3A4 (P08684 whole entry, canonical isoform): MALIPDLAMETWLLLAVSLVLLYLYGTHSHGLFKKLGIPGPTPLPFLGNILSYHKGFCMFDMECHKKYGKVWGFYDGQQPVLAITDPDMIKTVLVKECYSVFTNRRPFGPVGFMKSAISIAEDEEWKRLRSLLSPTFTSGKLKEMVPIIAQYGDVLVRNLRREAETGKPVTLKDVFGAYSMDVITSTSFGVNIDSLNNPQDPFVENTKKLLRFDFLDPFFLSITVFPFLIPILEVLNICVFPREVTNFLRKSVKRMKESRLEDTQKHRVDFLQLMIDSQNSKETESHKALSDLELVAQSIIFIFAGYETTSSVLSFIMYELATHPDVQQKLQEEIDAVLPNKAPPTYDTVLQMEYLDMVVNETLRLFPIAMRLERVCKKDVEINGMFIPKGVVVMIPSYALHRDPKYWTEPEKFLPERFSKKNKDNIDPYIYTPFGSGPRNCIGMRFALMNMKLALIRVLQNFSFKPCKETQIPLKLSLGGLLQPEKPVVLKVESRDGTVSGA
# Summary of the method: (§2)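 Recombinant human CYP450 isoforms were incubated with isoform-specific probe substrates; for CYP3A4 these were midazolam and testosterone. Inhibition was quantified by LC-MS/MS analysis of probe-substrate turnover.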
# CYP450 2C9 = CYP450 2C9 (Homo sapiens, UniProt P11712); test: CYP450 inhibition, recombinant isoform; type: in vitro ADME
# Sequence of CYP450 2C9 (P11712 whole entry, canonical isoform): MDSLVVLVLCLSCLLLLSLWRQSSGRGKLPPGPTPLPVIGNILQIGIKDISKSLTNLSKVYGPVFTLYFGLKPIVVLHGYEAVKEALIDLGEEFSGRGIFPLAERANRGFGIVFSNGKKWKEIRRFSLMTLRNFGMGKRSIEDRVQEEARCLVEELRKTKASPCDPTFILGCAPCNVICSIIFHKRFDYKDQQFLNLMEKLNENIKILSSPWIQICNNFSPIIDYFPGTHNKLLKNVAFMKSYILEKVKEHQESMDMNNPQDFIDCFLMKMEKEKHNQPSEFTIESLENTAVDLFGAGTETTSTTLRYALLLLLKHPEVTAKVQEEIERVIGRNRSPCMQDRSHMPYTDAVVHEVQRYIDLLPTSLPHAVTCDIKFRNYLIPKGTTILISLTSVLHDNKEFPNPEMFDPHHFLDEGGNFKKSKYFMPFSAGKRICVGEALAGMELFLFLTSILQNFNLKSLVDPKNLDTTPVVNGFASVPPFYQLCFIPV
# CYP450 2C19 = CYP450 2C19 (Homo sapiens, UniProt P33261); test: CYP450 inhibition, recombinant isoform; type: in vitro ADME
# Sequence of CYP450 2C19 (P33261 whole entry, canonical isoform): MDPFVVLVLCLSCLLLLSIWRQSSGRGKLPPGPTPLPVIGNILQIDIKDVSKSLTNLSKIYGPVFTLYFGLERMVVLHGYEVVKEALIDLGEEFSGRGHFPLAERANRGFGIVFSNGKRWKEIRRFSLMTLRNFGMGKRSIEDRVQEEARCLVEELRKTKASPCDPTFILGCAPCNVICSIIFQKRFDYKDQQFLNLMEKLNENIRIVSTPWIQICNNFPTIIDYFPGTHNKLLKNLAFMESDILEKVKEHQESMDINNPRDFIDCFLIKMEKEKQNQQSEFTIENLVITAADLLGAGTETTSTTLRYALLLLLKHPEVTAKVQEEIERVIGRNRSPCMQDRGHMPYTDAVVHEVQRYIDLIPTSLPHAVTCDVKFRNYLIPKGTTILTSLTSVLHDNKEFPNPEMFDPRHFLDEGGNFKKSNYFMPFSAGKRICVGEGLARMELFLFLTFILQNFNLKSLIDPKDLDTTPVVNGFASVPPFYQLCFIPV
# Summary of the method: as §2
# CYP450 2D6 = CYP450 2D6 (Homo sapiens, UniProt P10635); test: CYP450 inhibition, recombinant isoform; type: in vitro ADME
# Sequence of CYP450 2D6 (P10635 whole entry, canonical isoform): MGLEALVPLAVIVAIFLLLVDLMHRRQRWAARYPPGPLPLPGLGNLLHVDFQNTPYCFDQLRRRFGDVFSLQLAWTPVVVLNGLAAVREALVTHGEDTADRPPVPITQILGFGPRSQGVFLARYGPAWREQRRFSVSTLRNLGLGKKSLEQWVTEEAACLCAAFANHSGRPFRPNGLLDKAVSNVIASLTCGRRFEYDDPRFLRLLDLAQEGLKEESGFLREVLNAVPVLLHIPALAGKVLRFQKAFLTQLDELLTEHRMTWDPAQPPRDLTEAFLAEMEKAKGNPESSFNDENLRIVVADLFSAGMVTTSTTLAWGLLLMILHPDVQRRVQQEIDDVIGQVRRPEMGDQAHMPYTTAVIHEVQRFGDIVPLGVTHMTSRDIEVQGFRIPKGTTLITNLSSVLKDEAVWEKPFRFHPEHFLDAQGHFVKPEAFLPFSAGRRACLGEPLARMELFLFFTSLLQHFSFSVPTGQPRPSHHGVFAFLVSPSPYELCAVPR
# Summary of the method: as §2
# [4] = Plasma protein binding, equilibrium dialysis; type: in vitro ADME; details: human
# Summary of the method: (§3)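 Equilibrium dialysis of test compound in human, rat or mouse plasma against buffer across a semipermeable membrane. Compound concentrations in both compartments were measured by LC/MS, and percent bound was derived from them.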
# [5] = Plasma protein binding, equilibrium dialysis; type: in vitro ADME; details: rat
# Summary of the method: as §3
# [6] = Plasma protein binding, equilibrium dialysis; type: in vitro ADME; details: mouse
# Summary of the method: as §3
# hERG channel = hERG channel (Homo sapiens, UniProt Q12809); test: Patch-Xpress patch-clamp hERG assay in HEK-293 cells; type: cell-based
# Sequence of hERG channel (Q12809 whole entry): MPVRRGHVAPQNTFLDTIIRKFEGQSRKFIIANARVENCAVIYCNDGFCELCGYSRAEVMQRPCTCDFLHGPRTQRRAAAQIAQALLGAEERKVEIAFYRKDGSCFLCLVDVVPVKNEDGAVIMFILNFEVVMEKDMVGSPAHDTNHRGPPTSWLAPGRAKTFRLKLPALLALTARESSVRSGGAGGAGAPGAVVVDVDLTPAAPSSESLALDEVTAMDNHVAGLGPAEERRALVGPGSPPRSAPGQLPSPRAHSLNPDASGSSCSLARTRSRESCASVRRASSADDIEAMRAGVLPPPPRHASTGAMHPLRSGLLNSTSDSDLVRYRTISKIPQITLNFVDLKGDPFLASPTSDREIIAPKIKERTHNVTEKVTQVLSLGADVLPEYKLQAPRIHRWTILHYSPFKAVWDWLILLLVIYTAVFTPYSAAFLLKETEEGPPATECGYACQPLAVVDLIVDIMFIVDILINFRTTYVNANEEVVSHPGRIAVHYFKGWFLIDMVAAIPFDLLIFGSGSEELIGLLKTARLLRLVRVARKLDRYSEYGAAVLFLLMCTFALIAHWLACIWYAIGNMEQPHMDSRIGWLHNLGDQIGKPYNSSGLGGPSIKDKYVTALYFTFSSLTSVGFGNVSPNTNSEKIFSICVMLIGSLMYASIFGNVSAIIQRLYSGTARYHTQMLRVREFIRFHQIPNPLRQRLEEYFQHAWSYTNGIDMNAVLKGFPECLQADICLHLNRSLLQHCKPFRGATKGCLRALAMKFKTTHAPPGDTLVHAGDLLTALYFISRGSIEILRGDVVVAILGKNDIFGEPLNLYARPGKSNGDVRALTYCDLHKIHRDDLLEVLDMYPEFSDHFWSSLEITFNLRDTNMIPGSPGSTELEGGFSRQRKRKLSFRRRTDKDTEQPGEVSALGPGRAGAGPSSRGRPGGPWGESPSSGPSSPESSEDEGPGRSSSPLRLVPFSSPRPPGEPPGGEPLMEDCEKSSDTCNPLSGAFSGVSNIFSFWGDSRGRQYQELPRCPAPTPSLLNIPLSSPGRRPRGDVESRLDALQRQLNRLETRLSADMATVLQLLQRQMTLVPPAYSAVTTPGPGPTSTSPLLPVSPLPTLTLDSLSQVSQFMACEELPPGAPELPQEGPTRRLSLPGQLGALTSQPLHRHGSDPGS
# MDR1-MDCK permeability = type: in vitro ADME; details: dog
# Summary of the method: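 Transport across MDR1-MDCK cell monolayers. Apparent permeability was measured in the apical-to-basolateral direction (× 10−6 cm/s). Efflux ratio was calculated as Papp B-A / Papp A-B.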
# [7] = system: S. typhimurium bacterial strains TA98, TA100, TA1535, TA1537; test: Non-GLP screening; type: cell-based, Salmonella typhimurium; details: 5–100 µM, with and without Aroclor-induced rat liver S9
# Summary of the method: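 Non-GLP mini-Ames screen using S. typhimurium TA98, TA100, TA1535 and TA1537, with and without Aroclor-induced rat liver S9. Test article was applied at 5–100 µM. Read-out was bacterial growth from reversion of the histidine mutation.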
# NK3 = NK3 (Homo sapiens, UniProt P29371); test: CEREP off-target radioligand binding panel; details: read-out: inhibition of ligand binding
# Sequence of NK3 (P29371 whole entry): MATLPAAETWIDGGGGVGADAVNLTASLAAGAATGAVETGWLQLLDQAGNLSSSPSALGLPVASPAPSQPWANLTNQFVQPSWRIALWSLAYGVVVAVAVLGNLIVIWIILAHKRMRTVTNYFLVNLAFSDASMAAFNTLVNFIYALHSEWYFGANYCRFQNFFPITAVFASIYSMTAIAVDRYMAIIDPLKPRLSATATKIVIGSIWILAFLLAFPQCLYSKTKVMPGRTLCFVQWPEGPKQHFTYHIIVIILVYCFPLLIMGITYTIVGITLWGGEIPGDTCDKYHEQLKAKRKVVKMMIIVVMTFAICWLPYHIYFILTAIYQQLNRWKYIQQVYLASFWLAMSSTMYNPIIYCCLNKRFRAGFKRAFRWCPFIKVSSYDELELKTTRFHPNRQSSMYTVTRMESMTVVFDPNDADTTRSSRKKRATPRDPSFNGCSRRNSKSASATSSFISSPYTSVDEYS
# Summary of the method: (§4)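 CEREP secondary-pharmacology panel of 55 receptors, transporters and ion channels. Test compound at 10 µM was assessed for inhibition of binding of a radiolabelled reference ligand specific to each target. Result is percent inhibition of ligand binding.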
# κ opioid receptors = test: CEREP off-target radioligand binding panel; details: 10 µM
# Summary of the method: as §4
# [8] = system: chloride channel (γ-aminobutyric acid–gated); test: CEREP off-target radioligand binding panel; details: 10 µM
# Summary of the method: as §4
# [9] = Single-dose i.v./po PK in cynomolgus macaques; type: in vivo, cynomolgus macaque; details: for clearance: male, cynomolgus monkey, plasma, iv, 1 mg/kg
# Summary of the method: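 Cynomolgus monkeys received a single i.v. dose of 1 mg/kg. Whole blood was collected at set time points and processed to plasma. Drug levels were measured with a bioanalytical method validated for NHP plasma. Clearance was derived from the plasma concentration–time data.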
# [10] = system: Aβ42 and Aβ40 levels in plasma and brain; test: 9-d repeat-dose efficacy in C57BL/6J mice; type: in vivo, mouse; details: 10 mg/kg/d for 9 d
# cerebral amyloidosis = test: Immunohistochemistry of amyloid deposition; type: in vivo, mouse; details: 25 mg/kg/d, 3 mo
# Summary of the method: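 Female PSAPP mice began treatment at 90 or 180 d of age with vehicle (PEG 400/water/Tween 20) or test compound 25 mg/kg/d by oral gavage for 3 mo. Cerebral amyloid deposition in cortex and hippocampus was assessed by immunohistochemistry with anti-Aβ mAb 3D6, alongside Iba1 staining for microgliosis.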
# [11] = system: Aβ42, Aβ40, Aβ38 in plasma, brain and CSF; test: 9-d repeat-dose pharmacodynamics in male Sprague-Dawley rats; type: in vivo, rat; details: 5 mg/kg po daily 9 d, 4 h post dose
# Summary of the method: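 Male Sprague-Dawley rats, n = 14 per dose level, received vehicle (80% PEG 400, 20% water, 0.1% Tween 20) or test compound at 5, 25 or 50 mg/kg orally once daily for 9 d. Sampling was 4 h after the day-9 dose: plasma, brain extracts, and CSF from the cisterna magnum. Aβ38/40/42 were measured by MSD multiplex assay. Results are mean ± SEM, analysed by ANOVA.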
# [12] = system: Aβ38, Aβ40, Aβ42 in plasma; test: Acute single-dose escalation and time course efficacy in NHPs; type: in vivo, cynomolgus macaque
# Summary of the method: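 Cynomolgus macaques, two male and two female. Escalation phase: single nasogastric doses of 0, 10, 30, 100 and 200 mg/kg, with blood taken 4 h post-dose. Repeat phase: 200 mg/kg for 2 d, then 100 mg/kg for 5 d, with blood on days 1 and 7 at predose and 1, 2, 4, 8 and 24 h. K3EDTA plasma was stored at ≤ −60°C. Aβ38/40/42 were measured by MSD multiplex assay.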
# [13] = GLP cardiopulmonary safety pharmacology study in NHPs; type: in vivo, NHP; details: NHPs, 10, 30 and 60 mg/kg
# [14] = system: S. typhimurium strains TA1535, TA1537, TA98, TA100 and E. coli strain WP2 (uvrA); test: GLP Salmonella–Escherichia coli/microsome plate incorporation; type: cell-based, Salmonella typhimurium; details: two S. typhimurium strains (T98 and T100), only with Aroclor-induced rat liver S9
# Summary of the method: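 GLP plate-incorporation mutagenicity test using S. typhimurium TA1535, TA1537, TA98 and TA100 and E. coli WP2 (uvrA). Each strain was run with and without a metabolic activation mix of Aroclor 1254–induced rat liver microsomes (S9). Read-out is revertant bacterial growth.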
# [15] = Estimation of effective AUC and unbound Ceffective in rodents
compound,measurement,setting,value
"COc1nc(-c2cc(C)c(N[C@@H](C)c3cc(F)cc(F)c3)nn2)ccc1-n1cnc(C)c1 [Compound 2, (S)-N-(1-(3,5-difluorophenyl)ethyl)-6-(6-methoxy-5-(4-methyl-1H-imidazol-1-yl)pyridin-2-yl)-4-methylpyridazin-3-amine]","remaining at 0.5 h, 1 µM",[1],71%
same,"remaining at 0.5 h, 1 µM",[2],76%
same,"remaining at 0.5 h, 1 µM",[3],91%
same,IC50,CYP450 3A4,9.4 µM
same,IC50,"CYP450 3A4; CYP450 IC50 3A4 (m), probe substrate midazolam",42 µM
same,IC50,CYP450 2C9,4.4 µM
same,IC50,CYP450 2C19,12 µM
same,IC50,CYP450 2D6,11 µM
same,% PPB H,[4],99.8%
same,% PPB R,[5],99.9%
same,% PPB M,[6],99.9%
same,IC50,hERG channel,7.3 µM
same,safety margin between Aβ42 IC50 and hERG IC20,hERG channel,> 100 fold
same,IC20,"hERG channel; human, HEK-293 cells expressing hERG",1.3 µM
same,Papp A→B,MDR1-MDCK permeability,23.3 ×10⁻⁶ cm/s
same,Ames,[7],Negative
same,inhibition at 10 µM,NK3,> 50%
same,inhibition of ligand binding,κ opioid receptors,Greater than 50%
same,inhibition of ligand binding,[8],Greater than 50%
same,CL as percent of reported hepatic blood flow,"[9]; NHPs, hepatic blood flow 50 ml/min/kg",< 10%
same,clearance,"[9]; CL, NHPs",5.5 mL/min/kg
same,clearance,"[9]; Cl, NHP",5.52 mL/min/kg
same,elimination of detectable Aβ42 in brain,[10],100%
same,reduction in plasma Aβ42 levels,[10],> 90%
same,"attenuation of cerebral amyloidosis (mAb 3D6), cortex and hippocampus","cerebral amyloidosis; 6-mo-old PSAPP mice (prophylactic group), P < 0.01",greater than twofold
same,"cerebral amyloidosis (mAb 3D6), cortex and hippocampus, vs vehicle","cerebral amyloidosis; 9-mo-old PSAPP mice (disease-modifying group), P < 0.03",statistically significant decrease
same,Brain % Aβ42 ∆ vs vehicle (↓ reduction),[11],54%
same,Brain %Aβ40 ∆ vs vehicle (↓ reduction),[11],29%
same,CSF % Aβ42 ∆ vs vehicle (↓ reduction),[11],41%
same,CSF %Aβ40 ∆ vs vehicle (↓ reduction),[11],29%
same,Plasma % Aβ40 ∆ vs vehicle (↓ reduction),[11],57%
same,Plasma % Aβ42 ∆ vs vehicle (↓ reduction),[11],78%
same,effect on levels of Aβ38 in plasma,[12],did not affect
same,sustained lowering of plasma Aβ42 and Aβ40 peptides,"[12]; 200 mg/kg, day 1 of repeat-dosing phase, for over 24 h",~70%
same,"effect on electrocardiogram parameters, including corrected QT interval",[13],no significant effect
same,GLP Ames bacterial mutagenicity result,[14],positive
same,unbound average Ceffective,[15]; plasma unbound fraction 0.1%,~0.58 ng/mL
same,unbound average Ceffective,[15]; plasma unbound fraction 1.0%,5.8 ng/mL
same,AUC,"[15]; rat, plasma",13800 ng·h/mL
